Test results as given in ChEMBL document CHEMBL1157458, “Exploring the substituent effects on a novel series of C1'-dimethyl-aryl Delta8-tetrahydrocannabinol analogs” (Bioorg Med Chem, 2008).

Key:
[1] = Cytotoxicity against human DBTRG-O5MG cells assessed as cell death after 18 hrs; type: functional, cell-based
Summary of the method: (§1)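 Glioma lines (U-87MG, T98G, LN-229, DBTRG-O5MG, primary MT310) plated at 70% confluency in 100 µl supplemented medium, left overnight at 37 °C to adhere. Cells were then exposed to escalating drug amounts for 18 h. Viability was measured by CCK-8 absorbance at 450 nm relative to untreated controls. Values are the mean of three data points per determination, three independent determinations.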

[2] = Cytotoxicity against human LN229 cells assessed as cell death after 18 hrs; type: functional, cell-based; details: LN-229, 18 h; summary of the method: as §1
Cannabinoid receptor 1 = Cannabinoid receptor 1 (Homo sapiens, UniProt P21554); experiment: Displacement of [3H]CP-55940 from human CB1 receptor expressed in HEK293 cells; type: cell-based
T98G = experiment: Cytotoxicity against human T98G cells assessed as cell death after 18 hrs; type: functional, cell-based; summary of the method: as §1
[3] = Cytotoxicity against human MT310 cells assessed as cell death after 18 hrs; type: functional, cell-based; summary of the method: as §1
Homo sapiens = species: Homo sapiens; experiment: Selectivity ratio of Ki for human CB1 receptor to Ki for human CB2 receptor
Cannabinoid receptor 2 = Cannabinoid receptor 2 (Homo sapiens, UniProt P34972); experiment: Displacement of [3H]CP-55940 from human CB2 receptor expressed in CHO-K1 cells; type: cell-based
[4] = Cytotoxicity against human U87 cells by side flank model relative to control; type: functional, U-87MG ATCC; details: U-87 MG
[5] = Cytotoxicity against human U87MG cells assessed as cell death after 18 hrs; type: functional, U-87MG ATCC; summary of the method: as §1

Sequence of Cannabinoid receptor 2 (P34972 whole entry): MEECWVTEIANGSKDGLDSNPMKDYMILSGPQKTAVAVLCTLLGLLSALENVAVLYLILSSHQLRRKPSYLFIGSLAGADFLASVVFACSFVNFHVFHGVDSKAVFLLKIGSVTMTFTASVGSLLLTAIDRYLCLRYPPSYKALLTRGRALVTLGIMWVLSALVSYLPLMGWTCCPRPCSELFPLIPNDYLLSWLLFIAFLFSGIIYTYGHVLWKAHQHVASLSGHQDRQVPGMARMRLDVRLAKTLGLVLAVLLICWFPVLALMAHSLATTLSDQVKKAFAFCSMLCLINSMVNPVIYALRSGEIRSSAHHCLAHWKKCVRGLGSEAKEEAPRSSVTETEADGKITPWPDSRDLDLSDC
Sequence of Cannabinoid receptor 1 (P21554 whole entry): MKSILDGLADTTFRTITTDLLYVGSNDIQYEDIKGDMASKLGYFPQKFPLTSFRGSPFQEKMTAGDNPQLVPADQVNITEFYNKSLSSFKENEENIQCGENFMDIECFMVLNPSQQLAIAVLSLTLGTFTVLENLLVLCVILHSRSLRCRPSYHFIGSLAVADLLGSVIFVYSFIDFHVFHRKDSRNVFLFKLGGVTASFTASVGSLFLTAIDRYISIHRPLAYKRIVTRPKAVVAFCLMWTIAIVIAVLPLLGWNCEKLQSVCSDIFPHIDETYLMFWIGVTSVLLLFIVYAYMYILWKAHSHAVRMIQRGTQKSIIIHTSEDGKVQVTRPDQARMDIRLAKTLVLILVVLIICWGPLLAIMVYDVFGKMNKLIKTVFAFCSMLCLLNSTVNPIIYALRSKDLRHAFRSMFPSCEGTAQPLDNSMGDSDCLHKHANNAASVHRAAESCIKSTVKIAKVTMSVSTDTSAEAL

`CC1=CC[C@@H]2[C@@H](C1)c1c(O)cc(C(C)(C)c3cccs3)cc1OC2(C)C` showed an EC50 [1] of 2670 nM, an EC50 [2] of 2020 nM and a Ki (Cannabinoid receptor 1) of 1.08 nM. It also gave an EC50 (T98G) of 2210 nM, an EC50 [3] of 4100 nM and a Ratio Ki (Homo sapiens) of 4. The Ki (Cannabinoid receptor 2) was 0.27 nM and the EC50 [4] was 1830 nM.

Work on `CC1=CC[C@@H]2[C@@H](C1)c1c(O)cc(C(C)(C)c3cc(C)cc(C)c3)cc1OC2(C)C` yielded a Ki (Cannabinoid receptor 1) of 11 nM, a Ratio Ki (Homo sapiens) of 1.48 and a Ki (Cannabinoid receptor 2) of 7.45 nM.

For `CC1=CC[C@@H]2[C@@H](C1)c1c(O)cc(C(C)(C)c3ccc(F)cc3)cc1OC2(C)C`, the EC50 [1] was 3080 nM, the EC50 [2] was 2020 nM and the Ki (Cannabinoid receptor 1) was 76.1 nM. The EC50 (T98G) was 3300 nM, the EC50 [3] was 8780 nM and the Ratio Ki (Homo sapiens) was 6.14. It also gave a Ki (Cannabinoid receptor 2) of 12.4 nM and an EC50 [4] of 2550 nM.

Work on `CCCc1ccc(C(C)(C)c2cc(O)c3c(c2)OC(C)(C)[C@@H]2CC=C(C)C[C@@H]32)cc1` yielded an EC50 [1] of 3580 nM, an EC50 [2] of 2440 nM and a Ki (Cannabinoid receptor 1) of 1.77 nM. For the same molecule, the EC50 (T98G) was 3630 nM, the EC50 [3] was 6460 nM and the Ratio Ki (Homo sapiens) was 0.23. It also gave a Ki (Cannabinoid receptor 2) of 7.83 nM and an EC50 [4] of 3170 nM.

`CC1=CC[C@@H]2[C@@H](C1)c1c(O)cc(C(C)(C)c3ccc(C)cc3)cc1OC2(C)C` gave a Ki (Cannabinoid receptor 1) of 3.13 nM, a Ratio Ki (Homo sapiens) of 3.56 and a Ki (Cannabinoid receptor 2) of 0.88 nM.

`CCc1ccc(C(C)(C)c2cc(O)c3c(c2)OC(C)(C)[C@@H]2CC=C(C)C[C@@H]32)cc1` gave an EC50 [1] of 3000 nM, an EC50 [2] of 1670 nM and a Ki (Cannabinoid receptor 1) of 1.85 nM. The EC50 (T98G) was 3230 nM, the EC50 [3] was 4110 nM and the Ratio Ki (Homo sapiens) was 2.76. For the same molecule, the Ki (Cannabinoid receptor 2) was 0.67 nM and the EC50 [4] was 2520 nM.

With `CC1=CC[C@@H]2[C@@H](C1)c1c(O)cc(C(C)(C)c3cccc(C#N)c3)cc1OC2(C)C` the Ki (Cannabinoid receptor 1) was 2.72 nM, the Ratio Ki (Homo sapiens) was 2.98 and the Ki (Cannabinoid receptor 2) was 0.91 nM.

For `CC1=CC[C@@H]2[C@@H](C1)c1c(O)cc(C(C)(C)c3ccc(Cl)cc3)cc1OC2(C)C`, the EC50 [1] was 4610 nM, the EC50 [2] was 2870 nM and the Ki (Cannabinoid receptor 1) was 18.8 nM. The EC50 (T98G) was 3400 nM, the EC50 [3] was 7310 nM and the Ratio Ki (Homo sapiens) was 11.2. It also gave a Ki (Cannabinoid receptor 2) of 1.68 nM and an EC50 [4] of 3270 nM.

With `CC1=CC[C@@H]2[C@@H](C1)c1c(O)cc(C(C)(C)c3ccc(C(N)=O)cc3)cc1OC2(C)C` the Ratio Ki (Homo sapiens) was 1.01.

For `CC1=CC[C@@H]2[C@@H](C1)c1c(O)cc(C(C)(C)c3ccccc3)cc1OC2(C)C`, the Activity [5] was 75%, the EC50 [1] was 2270 nM and the EC50 [2] was 2630 nM. For the same molecule, the EC50 (T98G) was 4680 nM, the EC50 [3] was 4290 nM and the Ratio Ki (Homo sapiens) was 13.5. It also gave an EC50 [4] of 3080 nM.

`CC1=CC[C@@H]2[C@@H](C1)c1c(O)cc(C(C)(C)c3cccc(Br)c3)cc1OC2(C)C` gave a Ki (Cannabinoid receptor 1) of 1.59 nM, a Ratio Ki (Homo sapiens) of 2.94 and a Ki (Cannabinoid receptor 2) of 0.54 nM.

With `CC1=CC[C@@H]2[C@@H](C1)c1c(O)cc(C(C)(C)c3ccc(C#N)cc3)cc1OC2(C)C` the Ki (Cannabinoid receptor 1) was 9.25 nM, the Ratio Ki (Homo sapiens) was 3.66 and the Ki (Cannabinoid receptor 2) was 2.53 nM.

`CC1=CC[C@@H]2[C@@H](C1)c1c(O)cc(C(C)(C)c3cccc(F)c3)cc1OC2(C)C` showed a Ki (Cannabinoid receptor 1) of 5.26 nM, a Ratio Ki (Homo sapiens) of 5.84 and a Ki (Cannabinoid receptor 2) of 0.9 nM.

With `CC1=CC[C@@H]2[C@@H](C1)c1c(O)cc(C(C)(C)c3ccccc3C)cc1OC2(C)C` the Ki (Cannabinoid receptor 1) was 34.4 nM, the Ratio Ki (Homo sapiens) was 3.23 and the Ki (Cannabinoid receptor 2) was 10.7 nM.

Work on `CC1=CC[C@@H]2[C@@H](C1)c1c(O)cc(C(C)(C)c3ccc(Br)cc3)cc1OC2(C)C` yielded a Ki (Cannabinoid receptor 1) of 5.03 nM, a Ratio Ki (Homo sapiens) of 3.26 and a Ki (Cannabinoid receptor 2) of 1.54 nM.

`CC1=CC[C@@H]2[C@@H](C1)c1c(O)cc(C(C)(C)c3cccc(Cl)c3)cc1OC2(C)C` showed a Ki (Cannabinoid receptor 1) of 2.8 nM, a Ratio Ki (Homo sapiens) of 0.79 and a Ki (Cannabinoid receptor 2) of 3.54 nM.

For `CC1=CC[C@@H]2[C@@H](C1)c1c(O)cc(C(C)(C)c3cccc(C)c3)cc1OC2(C)C`, the Ki (Cannabinoid receptor 1) was 2.53 nM, the Ratio Ki (Homo sapiens) was 2.24 and the Ki (Cannabinoid receptor 2) was 1.13 nM.
